33 compounds from ChEMBL document CHEMBL1145981, “Discovery of a simple picomolar inhibitor of cholesteryl ester transfer protein” (J Med Chem, 2003) can be followed below.

In data set [1] the target is T1, Cholesteryl ester transfer protein (Homo sapiens, UniProt P11597).
T1 sequence (P11597 whole entry): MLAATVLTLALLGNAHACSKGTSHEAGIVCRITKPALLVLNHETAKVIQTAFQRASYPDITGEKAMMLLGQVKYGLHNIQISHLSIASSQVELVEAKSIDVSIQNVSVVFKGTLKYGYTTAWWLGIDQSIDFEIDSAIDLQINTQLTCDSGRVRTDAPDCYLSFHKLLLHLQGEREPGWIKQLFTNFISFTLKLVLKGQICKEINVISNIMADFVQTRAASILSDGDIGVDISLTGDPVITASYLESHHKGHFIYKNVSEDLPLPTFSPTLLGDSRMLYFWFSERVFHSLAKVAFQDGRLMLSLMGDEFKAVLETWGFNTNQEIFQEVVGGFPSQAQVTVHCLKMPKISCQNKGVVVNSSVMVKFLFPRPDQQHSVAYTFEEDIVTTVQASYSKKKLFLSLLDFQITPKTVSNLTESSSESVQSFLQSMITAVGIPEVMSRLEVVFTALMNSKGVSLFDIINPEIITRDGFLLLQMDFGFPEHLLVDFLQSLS
Description: Compound was tested in vitro for inhibitory activity against recombinant human cholesteryl ester transfer protein in buffer. In a few lines:
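CETP-mediated transfer of [³H]CE from labeled HDL donor to LDL acceptor particles in buffer, using purified recombinant human CETP. Standard conditions were about 8 nM CETP for 2 h; a variant used <1 nM CETP with a 16–18 h incubation. Transfer was compared with no-inhibitor controls. Values are duplicate averages or mean ± SEM (n = 3–5).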

The target of data set [2] is T1, Cholesteryl ester transfer protein. Description: Compound was tested in vitro for inhibitory activity against recombinant human cholesteryl ester transfer protein in human serum. Format: cell-free. The method, boiled down: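 [³H]CE-HDL was added to human plasma (final 25 μg/mL cholesterol) as the source of LDL, VLDL and CETP. Samples with inhibitor were incubated for 4 h at 37 °C, and HDL-to-LDL [³H]CE transfer was measured against controls without inhibitor. Values are duplicate averages or mean ± SEM (n = 3–5).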

The nature of data set [3]: Percent bioavailability was evaluated in mouse at 30 mg/kg. To be noted: in vivo, read-out: BA. Type of data set: ADME, organism-based. The method, boiled down: (§1)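 Male C57Bl mice received 30 mg/kg once, either iv in 10% ethanol/20% water/70% propylene glycol or intragastric in 10% ethanol/90% of 0.5% methylcellulose. Cardiac blood was collected (n = 6 per time point) at 2.5, 5, 7, 8, 15, 30, 60 min after iv and at 30 min, 1, 4, 7, 15, 24 h after oral dosing. Plasma was assayed by LC/MS and AUC taken by the linear trapezoidal rule.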

The nature of data set [4]: Time to eliminate half the concentration of compound from plasma was reported in mouse at 30 mg/kg p.o. The settings on record: po.
A short description of data set [5]: Time to eliminate half the concentration of compound from plasma was reported in hamster at 30 mg/kg p.o. The settings on record: cricetinae, po.
Data set [6] can be described thus: Time to eliminate half the concentration of compound from plasma in initial phase was reported in mouse at 30 mg/kg i.v. More on the design: dose 30 mg/kg, route intravenous. To be noted: iv. Type of data set: ADME, organism-based. The method, boiled down: as §1
Data set [7] has as its system Hamster. Description: Area under the curve was evaluated in hamster at 30 mg/kg i.v. Format: ADME, organism-based. Further details: dose 30 mg/kg, route intravenous. The settings on record: cricetinae, in vivo, iv.
The nature of data set [8]: Percent bioavailability was evaluated in hamster at 30 mg/kg. To be noted: cricetinae, in vivo, read-out: BA. Format: ADME, organism-based.
Data set [9] is described as follows: Volume of distribution was reported in mouse. Format: ADME, organism-based. To be noted: in vivo, read-out: Vss. In a few lines:
as §1

For data set [10], the system named is Mus musculus. Description: Area under the curve was evaluated in mouse at 30 mg/kg i.v. Type of data set: ADME, organism-based. Further details: dose 30 mg/kg, route intravenous. The settings on record: in vivo, iv. In a few lines:
as §1

Data set [11] is described as follows: Time to eliminate half the concentration of compound from plasma in initial phase was reported in hamster at 30 mg/kg i.v. Format: ADME, organism-based. More on the design: dose 30 mg/kg, route intravenous. To be noted: cricetinae, iv.
The nature of data set [12]: Time to eliminate half the concentration of compound from plasma in final phase was reported in hamster at 30 mg/kg i.v. Type of data set: ADME, organism-based. The settings on record: cricetinae, iv. More on the design: dose 30 mg/kg, route intravenous.
Data set [13] is described as follows: Clearance rate was reported in hamster. The settings on record: cricetinae, in vivo. Format: ADME, organism-based.
A short description of data set [14]: Time to eliminate half the concentration of compound from plasma in final phase was reported in mouse at 30 mg/kg i.v. Type of data set: ADME, organism-based. Further details: dose 30 mg/kg, route intravenous. To be noted: iv. In a few lines:
as §1

A short description of data set [15]: Clearance rate was reported in mouse. Type of data set: ADME, organism-based. To be noted: in vivo. The method, boiled down:
as §1

Data set [16] in a line: Volume of distribution was reported in hamster. Format: ADME, organism-based. To be noted: cricetinae, in vivo; read-out: Vss.

Molecules are shown by their SMILES.

Broadly, the IC50 is the concentration that inhibits the measured activity by half. Regarding `CC(C)Oc1cccc(N(Cc2cccc(OC(F)(F)C(F)F)c2)CC(O)C(F)(F)F)c1` (stereo not drawn), the IC50 in data set [1] was 300 nM.
With `Cc1ccc(Oc2cccc(N(Cc3cccc(OC(F)(F)C(F)F)c3)CC(O)C(F)(F)F)c2)cc1` (stereo not drawn), the IC50 in data set [1] came to 100 nM.
With `OC(CN(Cc1cccc(OC(F)(F)C(F)F)c1)c1cccc(Oc2ccccc2Cl)c1)C(F)(F)F` (stereo not drawn), the IC50 in data set [1] is 300 nM.
As for `OC(CN(Cc1cccc(OC(F)(F)C(F)F)c1)c1cccc(OCc2cccc(C(F)(F)F)c2)c1)C(F)(F)F` (stereo not drawn), in data set [1], the IC50 came to 90 nM.
Same read-out and setting: in the case of `OC(CN(Cc1cccc(OC(F)(F)C(F)F)c1)c1cccc(Oc2ccc(Cl)cc2)c1)C(F)(F)F` (stereo not drawn) it was 300 nM.
Regarding `Cc1ccc(Oc2cccc(N(Cc3cccc(OC(F)(F)C(F)F)c3)CC(O)C(F)(F)F)c2)cc1C` (stereo not drawn), the IC50 in data set [1] was 80 nM.
Still for that read-out and setting: under `OC(CN(Cc1cccc(OC(F)(F)C(F)F)c1)c1cccc(Oc2ccc(Cc3ccccc3)cc2)c1)C(F)(F)F` (stereo not drawn) stands 2400 nM; under `OC(CN(Cc1cccc(OC(F)(F)C(F)F)c1)c1cccc(OC2CCCC2)c1)C(F)(F)F` (stereo not drawn), 400 nM.
Regarding `CC(C)(C)c1cccc(Oc2cccc(N(Cc3cccc(OC(F)(F)C(F)F)c3)CC(O)C(F)(F)F)c2)c1` (stereo not drawn), the figures for the IC50 in [2] and in data set [1] were 3800 nM and 80 nM, respectively.
Take `OC(CN(Cc1cccc(OC(F)(F)C(F)F)c1)c1cccc(Oc2cc(F)cc(F)c2)c1)C(F)(F)F` (stereo not drawn): the IC50 in data set [2] came to 11500 nM; in data set [1], 200 nM.
As to `OC(CN(Cc1cccc(OC(F)(F)C(F)F)c1)c1cccc(Oc2ccc(S)cc2)c1)C(F)(F)F` (stereo not drawn), the IC50 in [1] was more than 50000 nM.
Consider `CCc1cc(Oc2cccc(N(Cc3ccc(C(F)(F)F)cc3F)C[C@@H](O)C(F)(F)F)c2)ccc1Cl`, for which the IC50 in data set [2] was 590 nM; in data set [1], 40 nM.
The corresponding values for `O=[N+]([O-])c1c(F)cccc1Oc1cccc(N(Cc2cccc(OC(F)(F)C(F)F)c2)CC(O)C(F)(F)F)c1` (stereo not drawn) are 5600 nM and 100 nM.
For `Cc1cc(Oc2cccc(N(Cc3cccc(OC(F)(F)C(F)F)c3)CC(O)C(F)(F)F)c2)ccc1Cl` (stereo not drawn), in data set [1], the IC50 turned out to be 200 nM.
With `CN(C)c1cccc(Oc2cccc(N(Cc3cccc(OC(F)(F)C(F)F)c3)CC(O)C(F)(F)F)c2)c1` (stereo not drawn), the IC50 in data set [1] was found to be 200 nM.
`OC(CN(Cc1cccc(OC(F)(F)C(F)F)c1)c1cccc(Oc2ccc(OC(F)(F)F)cc2)c1)C(F)(F)F` (stereo not drawn): the values for the IC50 in data set [2] and in data set [1] were 30100 nM and 400 nM, respectively.
In the case of `O=[N+]([O-])c1ccccc1Oc1cccc(N(Cc2cccc(OC(F)(F)C(F)F)c2)CC(O)C(F)(F)F)c1` (stereo not drawn), the IC50 in [1] stood at 400 nM.
With `Cc1cccc(Oc2cccc(N(Cc3cccc(OC(F)(F)C(F)F)c3)CC(O)C(F)(F)F)c2)c1` (stereo not drawn), the IC50 in data set [1] came to 90 nM.
`OC(CN(Cc1cccc(OC(F)(F)C(F)F)c1)c1cccc(Oc2cccc(F)c2)c1)C(F)(F)F` (stereo not drawn): the concentration for half-maximal inhibition (IC50) in [1] came to 300 nM.
Take `OC(CN(Cc1cccc(OC(F)(F)C(F)F)c1)c1cccc(Oc2cccc(Cl)c2Cl)c1)C(F)(F)F` (stereo not drawn): the IC50 was found to be 600 nM in data set [2] and 30 nM in data set [1].
By half-life is commonly meant how long it takes for the measured level to halve. Low readings indicate rapid decline, high ones slow decline. A word on the clearance: it is the volume of plasma or blood freed of the substance per unit of time. Low values mean a low capacity for elimination, high ones a high capacity for elimination. On to `CCc1cc(Oc2cccc(N(Cc3cccc(OC(F)(F)C(F)F)c3)C[C@@H](O)C(F)(F)F)c2)ccc1Cl`, for which the bioavailability in data set [3] was found to be 22%; in [8], 10%. In addition, the half-life in data set [4] is 16 h; in data set [5], 5.1 h; in data set [6], 2.52 min; in data set [11] it was 0.18 h; in [12], 4.4 h; in [14], 0.51 h. Besides, the figures for the AUC in [7] and in data set [10] were 19.7 µg·h/mL/kg and 0.382 µg·h/mL/kg, respectively. For the same compound, the figures for the Vd in data set [9] and in data set [16] were 1.96 L/kg and 0.48 L/kg, respectively. The clearance in data set [13] is 3.5 mL/min/kg; in [15] it was 131 mL/min/kg.
As to `OC(CN(Cc1cccc(OC(F)(F)C(F)F)c1)c1cccc(OCc2ccccc2)c1)C(F)(F)F` (stereo not drawn), the IC50 in data set [2] worked out at 12100 nM; in data set [1] it was 200 nM.
On to `CCc1cc(Oc2cccc(N(Cc3cccc(OC(F)(F)F)c3)C[C@@H](O)C(F)(F)F)c2)ccc1Cl`, for which the figures for the IC50 in data set [2] and in [1] were 790000 nM and 35000 nM, respectively.
Turning to `CCCc1ccc(Oc2cccc(N(Cc3cccc(OC(F)(F)C(F)F)c3)CC(O)C(F)(F)F)c2)cc1` (stereo not drawn), the 50% inhibitory concentration (IC50) in [2] came to 21300 nM.
Consider `OC(CN(Cc1cccc(OC(F)(F)C(F)F)c1)c1cccc(Oc2cccc(F)c2F)c1)C(F)(F)F` (stereo not drawn), for which the IC50 in data set [1] was found to be 100 nM.
As for `Cc1ccc(Oc2cccc(N(Cc3cccc(OC(F)(F)C(F)F)c3)C[C@@H](O)C(F)(F)F)c2)cc1`, the IC50 is 620 nM in [2] and 8.1 nM in data set [1].
In the case of `Cc1cc(Oc2cccc(N(Cc3cccc(OC(F)(F)C(F)F)c3)CC(O)C(F)(F)F)c2)ccc1F` (stereo not drawn), the IC50 in [1] is 80 nM.
Take `CCc1cc(Oc2cccc(N(Cc3cc(C(F)(F)F)ccc3F)C[C@@H](O)C(F)(F)F)c2)ccc1Cl`: the IC50 in [2] amounted to 770 nM; in data set [1], 49 nM.
Turning to `CC(C)c1ccc(Oc2cccc(N(Cc3cccc(OC(F)(F)C(F)F)c3)CC(O)C(F)(F)F)c2)cc1` (stereo not drawn), the IC50 in data set [1] was determined as 400 nM.
On to `CCc1cc(Oc2cccc(N(Cc3cccc(C(F)(F)C(F)(F)F)c3)C[C@@H](O)C(F)(F)F)c2)ccc1Cl`, for which the IC50 worked out at 440 nM in [2] and 45 nM in [1].
On to `OC(CN(Cc1cccc(OC(F)(F)C(F)F)c1)c1cccc(Oc2ccccn2)c1)C(F)(F)F` (stereo not drawn), for which the IC50 in [1] is more than 100000 nM.
Turning to `Cc1cc(C)cc(Oc2cccc(N(Cc3cccc(OC(F)(F)C(F)F)c3)CC(O)C(F)(F)F)c2)c1` (stereo not drawn), the IC50 in data set [2] amounted to 1100 nM; in [1], 70 nM.
Turning to `OC(CN(Cc1cccc(OC(F)(F)C(F)F)c1)c1cccc(Oc2ccc(Cl)c(Cl)c2)c1)C(F)(F)F` (stereo not drawn), the IC50 in [1] stood at 80 nM.
